Assay results as given in ChEMBL document CHEMBL1944541, “Novel inhibitors of nitric oxide synthase with antioxidant properties” (Eur J Med Chem, 2012).
One block for each molecule: values may come before it.

Experiments:
Nitric oxide synthase 1 = Nitric oxide synthase 1 (Rattus norvegicus, UniProt P29476); test: Inhibition of rat recombinant nNOS expressed in baculovirus-infected Sf9 cells assessed as conversion of oxyhemoglobin to methemoglobin by UV spectrophotometer analysis
Nitric oxide synthase 3 = biological target: T1, Nitric oxide synthase 3 (Mus musculus, UniProt P70313); test: Inhibition of C57BL/6 mouse eNOS assessed as conversion of oxyhemoglobin to methemoglobin by UV spectrophotometer analysis
T1 sequence (P70313 whole entry): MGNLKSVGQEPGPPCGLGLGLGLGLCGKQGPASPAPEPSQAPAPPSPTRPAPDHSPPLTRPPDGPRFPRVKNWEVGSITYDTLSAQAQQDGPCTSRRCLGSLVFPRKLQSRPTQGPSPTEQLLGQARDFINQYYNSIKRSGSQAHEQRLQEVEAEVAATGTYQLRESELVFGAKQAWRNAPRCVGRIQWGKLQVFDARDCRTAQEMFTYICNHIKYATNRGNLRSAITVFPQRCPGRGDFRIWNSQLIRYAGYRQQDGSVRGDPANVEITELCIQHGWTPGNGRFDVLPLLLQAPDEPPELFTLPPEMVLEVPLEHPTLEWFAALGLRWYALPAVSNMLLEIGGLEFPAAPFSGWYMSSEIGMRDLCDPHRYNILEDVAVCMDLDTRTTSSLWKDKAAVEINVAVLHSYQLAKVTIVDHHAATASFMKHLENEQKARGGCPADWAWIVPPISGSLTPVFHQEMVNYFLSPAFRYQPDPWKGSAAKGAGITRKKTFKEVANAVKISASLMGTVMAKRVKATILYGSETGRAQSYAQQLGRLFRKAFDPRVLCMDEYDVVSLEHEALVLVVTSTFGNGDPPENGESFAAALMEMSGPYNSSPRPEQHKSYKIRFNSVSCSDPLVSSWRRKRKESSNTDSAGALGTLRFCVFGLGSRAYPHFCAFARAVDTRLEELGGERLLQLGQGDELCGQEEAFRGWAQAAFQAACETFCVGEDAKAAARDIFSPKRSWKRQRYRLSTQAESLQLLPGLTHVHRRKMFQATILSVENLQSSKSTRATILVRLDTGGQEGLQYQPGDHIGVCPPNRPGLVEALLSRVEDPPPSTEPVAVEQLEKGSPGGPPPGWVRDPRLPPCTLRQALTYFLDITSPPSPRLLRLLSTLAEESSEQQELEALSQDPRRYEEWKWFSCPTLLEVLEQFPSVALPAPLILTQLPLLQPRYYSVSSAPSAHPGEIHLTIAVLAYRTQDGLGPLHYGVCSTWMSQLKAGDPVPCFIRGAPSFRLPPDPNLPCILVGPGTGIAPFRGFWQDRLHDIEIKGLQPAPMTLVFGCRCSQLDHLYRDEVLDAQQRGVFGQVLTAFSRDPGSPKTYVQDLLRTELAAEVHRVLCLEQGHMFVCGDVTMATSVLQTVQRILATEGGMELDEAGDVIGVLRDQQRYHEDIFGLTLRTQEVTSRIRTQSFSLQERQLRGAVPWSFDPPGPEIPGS
How it was run: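 eNOS from H5V mouse endothelial cells (passage 5, DMEM with 10% FCS, 37 °C, 5% CO2). Cells were sonicated in Tris-HCl pH 7.4 with EDTA, DTT and protease inhibitors, and the 20,000 g supernatant was used. Activity was followed as oxyhemoglobin→methemoglobin conversion in Hepes pH 7.4 with L-arginine, NADPH, FAD, BH4, Ca2+ and calmodulin. Compounds tested at 500, 100 and 50. Results reported as Ki or percent inhibition.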

[1] = test system: Radical scavenging activity; test: Antioxidant activity assessed as DPPH free radical scavenging activity at 100 uM after 10 mins relative to control; assay type: functional
How it was run: (§1)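 Compounds in ethanol with DPPH radical, tested at 50, 100 and 500, held 10 min at room temperature. Absorbance read at 517 nm and reported as percent decrease against control. IC50 was calculated for selected compounds. Trolox served as reference. Standard deviation was ≤10% (n ≥ 3).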

Plasma [2] = test: Antioxidant activity in human plasma assessed as inhibition of Fe2+-induced lipid hydroperoxidation at 25 uM after 2 hrs by FOX assay relative to control; assay type: functional, cell-free
[3] = Antioxidant activity assessed as NADH oxidation-induced superoxide radical scavenging activity at 100 uM after 20 mins relative to control; assay type: functional
How it was run: (§2)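 Superoxide generated without a Fenton-type reaction from NADH, EDTA/MnCl2 and β-mercaptoethanol in triethanolamine-diethanolamine buffer, pH 7.4 (1 mL). Compounds tested at 25, 50 and 100. […] IC50 was calculated. SOD (40 mU/ml) served as reference. SD ≤10% (n ≥ 3).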

[4] = Antioxidant activity assessed as NADH oxidation-induced superoxide radical scavenging activity at 50 uM after 20 mins relative to control; assay type: functional; how it was run: as §2
[5] = Antioxidant activity assessed as NADH oxidation-induced superoxide radical scavenging activity after 20 mins; assay type: functional; how it was run: as §2
Plasma [6] = test: Antioxidant activity in human plasma assessed as inhibition of Fe2+-induced lipid hydroperoxidation after 2 hrs by FOX assay; assay type: functional, cell-free
CYP450 = test: Inhibition of rat spleen microsomal CYP450 assessed as reduction of NADPH dependent cytochrome c at 500 uM; assay type: ADME; settings: spleen microsomes, probe cytochrome c
How it was run: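 Rat spleen microsomal P450 activity measured as NADPH-dependent cytochrome c reduction. Incubation 15 min at 25 °C with or without compound, range 5–500.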

Plasma [7] = test: Antioxidant activity in human plasma assessed as inhibition of Fe2+-induced lipid hydroperoxidation at 50 uM after 2 hrs by FOX assay relative to control; assay type: functional, cell-free
How it was run: (§3)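 Plasma from a healthy donor: heparinized venous blood taken after an overnight fast, spun at 800 g for 20 min. Plasma was diluted 1:1 with oxygenated PBS and incubated 2 h at 37 °C with or without compound (10, 50, 100). Lipid hydroperoxides were measured by FOX assay (Fe2+→Fe3+ with xylenol orange, 560 nm), calibrated against H2O2. Results given as percent inhibition against untreated plasma.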

Plasma [8] = test: Antioxidant activity in human plasma assessed as inhibition of Fe2+-induced lipid hydroperoxidation at 100 uM after 2 hrs by FOX assay relative to control; assay type: functional, cell-free; how it was run: as §3
[9] = test system: Radical scavenging activity; test: Antioxidant activity assessed as DPPH free radical scavenging activity after 10 mins; assay type: functional; how it was run: as §1
[10] = test system: Radical scavenging activity; test: Antioxidant activity assessed as DPPH free radical scavenging activity at 500 uM after 10 mins relative to control; assay type: functional; how it was run: as §1
[11] = test system: Radical scavenging activity; test: Antioxidant activity assessed as DPPH free radical scavenging activity at 50 uM after 10 mins relative to control; assay type: functional; how it was run: as §1
[12] = Antioxidant activity assessed as NADH oxidation-induced superoxide radical scavenging activity at 25 uM after 20 mins relative to control; assay type: functional; how it was run: as §2

Nitric oxide synthase 1, sequence (P29476 whole entry): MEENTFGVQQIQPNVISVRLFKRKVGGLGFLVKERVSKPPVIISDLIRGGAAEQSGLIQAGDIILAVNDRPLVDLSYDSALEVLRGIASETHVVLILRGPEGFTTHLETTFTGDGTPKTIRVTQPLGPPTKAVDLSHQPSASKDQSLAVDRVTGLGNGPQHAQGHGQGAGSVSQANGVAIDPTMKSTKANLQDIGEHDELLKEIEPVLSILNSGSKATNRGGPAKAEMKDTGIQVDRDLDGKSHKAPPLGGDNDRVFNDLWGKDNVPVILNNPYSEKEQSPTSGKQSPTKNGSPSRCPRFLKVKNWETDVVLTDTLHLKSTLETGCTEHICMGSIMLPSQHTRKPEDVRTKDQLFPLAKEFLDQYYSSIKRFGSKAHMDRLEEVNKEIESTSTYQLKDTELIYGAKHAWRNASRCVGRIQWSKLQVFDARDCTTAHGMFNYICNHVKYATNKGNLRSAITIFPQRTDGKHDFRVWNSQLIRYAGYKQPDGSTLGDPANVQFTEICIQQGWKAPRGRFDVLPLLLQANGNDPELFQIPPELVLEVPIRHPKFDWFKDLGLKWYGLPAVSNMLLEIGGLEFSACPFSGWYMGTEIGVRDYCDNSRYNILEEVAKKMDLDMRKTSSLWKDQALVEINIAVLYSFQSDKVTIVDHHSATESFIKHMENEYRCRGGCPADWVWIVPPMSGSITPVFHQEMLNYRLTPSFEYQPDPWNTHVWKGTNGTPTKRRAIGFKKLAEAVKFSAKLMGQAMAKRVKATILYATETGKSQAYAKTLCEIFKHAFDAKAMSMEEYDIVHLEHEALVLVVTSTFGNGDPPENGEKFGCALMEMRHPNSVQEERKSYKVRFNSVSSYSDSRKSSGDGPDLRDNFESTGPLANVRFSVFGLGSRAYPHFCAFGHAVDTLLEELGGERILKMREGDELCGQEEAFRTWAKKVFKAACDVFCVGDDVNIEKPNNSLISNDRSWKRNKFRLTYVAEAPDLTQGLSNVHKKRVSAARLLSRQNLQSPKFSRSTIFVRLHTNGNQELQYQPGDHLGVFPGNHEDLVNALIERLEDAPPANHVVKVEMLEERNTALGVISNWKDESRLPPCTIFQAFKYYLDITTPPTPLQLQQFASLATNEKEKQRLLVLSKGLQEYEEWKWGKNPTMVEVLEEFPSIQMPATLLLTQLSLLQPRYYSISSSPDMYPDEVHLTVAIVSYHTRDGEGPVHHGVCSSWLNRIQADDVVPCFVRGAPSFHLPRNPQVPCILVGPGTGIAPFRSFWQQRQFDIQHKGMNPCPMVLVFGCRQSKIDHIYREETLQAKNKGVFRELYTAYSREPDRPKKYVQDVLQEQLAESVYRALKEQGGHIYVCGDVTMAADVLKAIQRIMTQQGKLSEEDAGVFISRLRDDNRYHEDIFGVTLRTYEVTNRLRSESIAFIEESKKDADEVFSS

- Ki (Nitric oxide synthase 1): 230 µM
SMILES: O=C(Cn1cccc1)c1ccc([N+](=O)[O-])cc1

- Ki (Nitric oxide synthase 1): 35.8 µM
- Ki (Nitric oxide synthase 3): 45 µM
SMILES: O=C(Cn1cnc2ncccc21)c1ccc([N+](=O)[O-])cc1

- Ki (Nitric oxide synthase 1): 85 µM
- IC50 [5]: 66 µM
- IC50 (Plasma [6]): 10 µM
- inhibition at 500 µM (CYP450): 13%
- Ki (Nitric oxide synthase 3): > 2000 µM
- IC50 [9]: > 500 µM
SMILES: Cc1cn(CC(=O)c2ccc([N+](=O)[O-])cc2)cn1
- Activity [1]: 17%
- inhibition (Plasma [2]): 53%
- Activity [3]: 56%
- Activity [4]: 23%
- Activity [5]: Dose-dependent effect
- inhibition (Plasma [7]): 65%
- inhibition (Plasma [8]): 69%
- Activity [9]: Dose-dependent effect
- Activity [10]: 41%
- Activity [11]: 12%
- Activity [12]: 20%

- Ki (Nitric oxide synthase 1): 47.5 µM
- Ki (Nitric oxide synthase 3): 40 µM
SMILES: O=C(Cn1cncn1)c1ccc([N+](=O)[O-])cc1

- Ki (Nitric oxide synthase 1): 66.2 µM
- Ki (Nitric oxide synthase 3): 75 µM
SMILES: O=C(Cn1cc2cccc([N+](=O)[O-])c2n1)c1ccc([N+](=O)[O-])cc1

- Ki (Nitric oxide synthase 1): 13.8 µM
- IC50 [5]: > 100 µM
- Ki (Nitric oxide synthase 3): 37.5 µM
- IC50 [9]: > 500 µM
SMILES: Cc1cc2ncn(CC(=O)c3ccc([N+](=O)[O-])cc3)c2cc1C
- Activity [1]: 19%
- Activity [3]: 45%
- Activity [4]: 37%
- Activity [5]: Dose-dependent effect
- Activity [9]: Dose-dependent effect
- Activity [10]: 45%
- Activity [11]: 11%
- Activity [12]: 0%

- Ki (Nitric oxide synthase 1): 36.3 µM
- Ki (Nitric oxide synthase 3): 25 µM
SMILES: O=C(Cn1cnc(-c2ccccc2)c1-c1ccccc1)c1ccc([N+](=O)[O-])cc1

- Ki (Nitric oxide synthase 1): 74 µM
- IC50 [5]: 70 µM
- IC50 (Plasma [6]): 1.75 µM
- Ki (Nitric oxide synthase 3): > 2000 µM
- IC50 [9]: 165 µM
SMILES: Cc1nccn1CC(=O)c1ccc([N+](=O)[O-])cc1

- Ki (Nitric oxide synthase 1): 31.7 µM
- Ki (Nitric oxide synthase 3): 70.2 µM
SMILES: O=C(Cn1cnc2cccnc21)c1ccc([N+](=O)[O-])cc1

- Ki (Nitric oxide synthase 1): 45 µM
- Ki (Nitric oxide synthase 3): 70 µM
SMILES: O=C(Cn1cnc(-c2ccccc2)c1)c1ccc([N+](=O)[O-])cc1

- Ki (Nitric oxide synthase 1): 40 µM
- Ki (Nitric oxide synthase 3): 37.5 µM
SMILES: O=C(Cn1ccnc1-c1ccccc1)c1ccc([N+](=O)[O-])cc1

- Ki (Nitric oxide synthase 1): 750 µM
SMILES: CC(C)c1nccn1CC(=O)c1ccccc1

- Ki (Nitric oxide synthase 1): 120 µM
- Ki (Nitric oxide synthase 3): 120 µM
SMILES: O=C(Cn1cnc([N+](=O)[O-])c1)c1ccc([N+](=O)[O-])cc1

- Ki (Nitric oxide synthase 1): 12.5 µM
- IC50 [5]: 85 µM
- IC50 (Plasma [6]): 17 µM
- Ki (Nitric oxide synthase 3): 32.5 µM
- IC50 [9]: > 500 µM
SMILES: O=C(Cn1nnc2ccccc21)c1ccc([N+](=O)[O-])cc1
- Activity [1]: 21%
- inhibition (Plasma [2]): 37%
- Activity [3]: 51%
- Activity [4]: 35%
- Activity [5]: Dose-dependent effect
- inhibition (Plasma [7]): 48%
- inhibition (Plasma [8]): 57%
- Activity [9]: Dose-dependent effect
- Activity [10]: 31%
- Activity [11]: 14%
- Activity [12]: 26%

- Ki (Nitric oxide synthase 1): 40 µM
- IC50 [5]: 38 µM
- IC50 (Plasma [6]): > 100 µM
- Ki (Nitric oxide synthase 3): 45 µM
- IC50 [9]: 262 µM
SMILES: CCCc1nccn1CC(=O)c1ccc([N+](=O)[O-])cc1
- Activity [1]: 35%
- inhibition (Plasma [2]): 30%
- Activity [3]: 62%
- Activity [4]: 34%
- Activity [5]: Dose-dependent effect
- inhibition (Plasma [7]): 31%
- inhibition (Plasma [8]): 44%
- Activity [9]: Dose-dependent effect
- Activity [10]: 56%
- Activity [11]: 25%
- Activity [12]: 22%

- Ki (Nitric oxide synthase 1): 22.5 µM
- Ki (Nitric oxide synthase 3): 30 µM
SMILES: O=C(Cn1nc2ccccc2n1)c1ccc([N+](=O)[O-])cc1

- Ki (Nitric oxide synthase 1): > 500 µM
SMILES: Cc1nccn1CC(=O)c1ccccc1

- Ki (Nitric oxide synthase 1): 65 µM
- Ki (Nitric oxide synthase 3): 90 µM
SMILES: Cc1cc(C)n(CC(=O)c2ccc([N+](=O)[O-])cc2)n1

- Ki (Nitric oxide synthase 1): 105 µM
- IC50 [5]: 165 µM
- IC50 (Plasma [6]): 18 µM
- Ki (Nitric oxide synthase 3): > 5000 µM
- IC50 [9]: 415 µM
SMILES: O=C(Cn1ccnc1)c1ccc([N+](=O)[O-])cc1

- Ki (Nitric oxide synthase 1): 480 µM
SMILES: O=C(Cn1cnc2ccccc21)c1ccccc1

- Ki (Nitric oxide synthase 1): 63 µM
- Ki (Nitric oxide synthase 3): 30 µM
SMILES: Cc1ccnn1CC(=O)c1ccc([N+](=O)[O-])cc1

- Ki (Nitric oxide synthase 1): 450 µM
SMILES: CC(C)c1nccn1CC(=O)c1ccc(Br)cc1

- Ki (Nitric oxide synthase 1): 90 µM
- Ki (Nitric oxide synthase 3): 45 µM
SMILES: Cc1cncn1CC(=O)c1ccc([N+](=O)[O-])cc1

- Ki (Nitric oxide synthase 1): 46.6 µM
- Ki (Nitric oxide synthase 3): 2.75 µM
SMILES: O=C(Cn1cnc2ccccc21)c1ccc([N+](=O)[O-])cc1

- Ki (Nitric oxide synthase 1): 620 µM
SMILES: Cc1nccn1CC(=O)c1ccc(Br)cc1

- Ki (Nitric oxide synthase 1): 75 µM
- Ki (Nitric oxide synthase 3): 75 µM
SMILES: CCc1nc(C)cn1CC(=O)c1ccc([N+](=O)[O-])cc1

- Ki (Nitric oxide synthase 1): 450 µM
SMILES: O=C(Cn1ccnc1)c1ccc(S(=O)(=O)C(F)(F)F)cc1

- Ki (Nitric oxide synthase 1): 32.5 µM
- Ki (Nitric oxide synthase 3): 60 µM
SMILES: O=C(Cn1cc2ccccc2n1)c1ccc([N+](=O)[O-])cc1

- Ki (Nitric oxide synthase 1): 40 µM
- Ki (Nitric oxide synthase 3): 60 µM
SMILES: O=C(Cn1cccn1)c1ccc([N+](=O)[O-])cc1

- Ki (Nitric oxide synthase 1): 22.5 µM
- IC50 [5]: 185 µM
- IC50 (Plasma [6]): > 100 µM
- Ki (Nitric oxide synthase 3): 500 µM
- IC50 [9]: 230 µM
SMILES: CC(C)c1nccn1CC(=O)c1ccc([N+](=O)[O-])cc1
